UPR XBP1 act = activators of adaptive arm of unfolded protein response (XBP1) | CHO-XBP1 luciferase reporter, IRE1-XBP1 UPR activation, luminescence; percent of tunicamycin response, DMSO as zero | activation, % at 20 µM | hit rate 0.33% among 330,000 | AID 463104;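 active means versus positive control, 20 µM dose yields 30% or more activation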
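incubation = overnight seeding at 37 °C, 6 h compound treatment at 37 °C | assay system = CHO-XBP1 cells stably carrying IRE1-XBP1-driven luciferase reporter | input = 1000 cells per well | detection = luciferase luminescence | dosing = single point, 20 µM final compound, 1% DMSO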
UCH37 DUB inh = human UCH37 deubiquitinating enzyme inhibition; purified proteasome/UCH37, Ub-AMC cleavage fluorescence; inhibition, % (no concentration beside the values); hit rate 0.33% among 330,000;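 active means mean inhibition over replicate wells above about 20%, limit read from the data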
Target sequence (Q9Y5K5 whole entry, looked up): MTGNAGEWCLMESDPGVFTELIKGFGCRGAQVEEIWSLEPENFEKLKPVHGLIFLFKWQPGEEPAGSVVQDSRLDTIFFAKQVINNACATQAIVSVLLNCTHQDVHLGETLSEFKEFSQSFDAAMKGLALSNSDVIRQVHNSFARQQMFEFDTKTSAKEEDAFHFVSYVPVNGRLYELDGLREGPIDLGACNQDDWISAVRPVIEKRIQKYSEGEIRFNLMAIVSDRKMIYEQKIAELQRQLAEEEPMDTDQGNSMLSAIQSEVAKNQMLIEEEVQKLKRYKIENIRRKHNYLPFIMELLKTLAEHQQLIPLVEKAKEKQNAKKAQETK
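Material: human UCH37 enzyme supplied as purified proteasome complex / Amount: 0.15 nM proteasome as dispensed / Buffer or medium: pH 7.4 Tris-HCl (50 mM) with ovalbumin, ATP-MgCl2, DTT / Times: preincubation 30 min, reaction 25 min, room temperature / Technique: AMC fluorescence from Ub-AMC cleavage, excitation 355 nm, emission 460 nm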
CTSL1 counter = counter-screen for PFM18AAP inhibitors: inhibitors of F. hepatica cathepsin L1. inhibition, % at 5.96 µM. hit rate 0.49% among 300,000. recombinant F. hepatica cathepsin L1, Z-Leu-Arg-MCA fluorescence. AID 1906;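 active means inhibition above the mean of all tested compounds plus 3 SD, set per screening campaign, cut at about 17% in these data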
UPR CHOP act = apoptotic UPR (CHOP) activation. activation, % at 10 µM. hit rate 0.34% among 330,000. CHO-CHOP luciferase reporter, luminescence; percent of tunicamycin response over DMSO baseline;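 active means at 10 µM dose, activation of 40% or more, normalized to positive control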
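Assay system: CHO-CHOP cells, stable luciferase reporter of PERK-eIF2a-CHOP signalling / Buffer or medium: F12 plus 10% serum / Compound dosing: one dose, 10 µM in 0.5% DMSO / Times: 6 h compound treatment, 37 °C / Technique: luciferase luminescence / Read-out: % reporter activation, DMSO baseline versus tunicamycin full activation / Benchmarks: tunicamycin and DMSO controls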
CHOP inhibitor = CHOP inhibition in unfolded protein response; AID 2732; inhibition, % at 10 µM; hit rate 3.8% among 220,000; CHO-K1 CHOP-promoter luciferase, tunicamycin-induced, 15-18 h;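 active means compounds that reduced the stress-induced luciferase reporter signal by more than about 70% of percent inhibition, limit read from the data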
Numbers stand for hits; – = inactive; · = no result shown. The entries come from a sample that favours hits as a whole.

SMILES | UPR XBP1 act | UCH37 DUB inh | CTSL1 counter | UPR CHOP act | CHOP inhibitor
CCN(CCCNC(=O)CCc1nc(-c2ccc(C)cc2)no1)c1cccc(C)c1 | – | – | – | – | 71.5
COCCN(C(=O)CCl)C(C(=O)NC1CCCCC1)c1ccccc1C (stereo unspecified) | – | – | 27 | – | –
O=C(O)/C=C/C(=O)c1c(-c2ccccc2)[nH]c2ccccc12 | – | – | 58 | – | ·
O=C(O)c1ccc2c(c1)C(=O)N(CCC1=CCCCC1)C2=O | – | – | – | – | –
Cc1c(NC(=O)C2CC(c3cccc(Br)c3)=NO2)c(=O)n(-c2ccccc2)n1C (stereo unspecified) | – | – | 17.0 | – | –
COc1cc(C(=O)Nc2c(C)cc(C)cc2C)c([N+](=O)[O-])cc1OC | – | – | 22 | – | –
O=C(O)COc1ccccc1C=NNC(=O)CSc1nnc(SCc2ccccc2)s1 | · | – | · | · | ·
Nc1c(C(=O)Nc2nccs2)sc2nc(-c3cccs3)cc(C(F)(F)F)c12 | – | – | – | – | –
Cc1noc(C)c1C(=O)Nc1sc2c(c1C(N)=O)CCCCC2 | – | – | – | – | 91
O=S(=O)(NC1CCCC1)c1ccc(S(=O)(=O)N2CCc3ccccc32)cc1 | – | – | – | – | 86
Cc1nc(N2CCOCC2)nc(Oc2ccccc2)c1[N+](=O)[O-] | – | – | – | – | –
Clc1ccc(C=NNc2ccccc2)cc1 | · | – | · | · | ·
CCN(CC)CCN(C(=O)c1ccc2c(c1)OCCO2)c1nc2cc3c(cc2s1)OCO3 | – | – | – | – | ·
COC(=O)c1c(-c2cccs2)csc1NC(=O)CN1CCOCC1 | – | – | – | – | 74
O=C1N/C(=C\c2ccc(N3CCOCC3)c(F)c2)C(=O)N1Cc1ccccc1 | – | – | – | – | 85
CCn1c(N=Cc2c[nH]c3ccccc23)nc2ccccc21 | · | – | · | · | ·
Cc1csc(NC(=O)CSc2nnc(NC(=O)COc3ccc(Cl)cc3)s2)n1 | – | – | – | – | 93
Cc1cccc(OCC(=O)NCC(=O)NN=Cc2cccnc2)c1 | · | – | · | · | ·
CC(Oc1ccc(Cl)cc1Cl)C(=O)Nc1ccc2oc(-c3ccncc3)nc2c1 (stereo unspecified) | – | – | – | – | 73.8
O=C(c1ccc(Cl)cc1Cl)c1ncc(C(F)(F)F)cc1Cl | – | – | – | – | –
CCOC(=O)c1c(C)[nH]c(N=Nc2ccc(C)cc2)c1C | – | – | – | – | 91
COc1cccc(NS(=O)(=O)c2cc(C)sc2C)c1 | – | – | – | – | 75
COc1ccc(CN2C(=O)c3ccccc3C(C=NOCc3ccc(F)cc3)C2=O)cc1 (stereo unspecified) | · | – | · | · | ·
CC1CCc2nc(NC(=O)CN3CCN(c4ccccc4)CC3)sc2C1 (stereo unspecified) | – | – | – | – | –
COc1ccccc1Nc1cc2cc(Br)ccc2c(=O)[nH]1 | – | 20.7 | 47.4 | – | ·
SMILES | UPR XBP1 act | UCH37 DUB inh | CTSL1 counter | UPR CHOP act | CHOP inhibitor
Cc1cc(N/N=C\c2ccccc2)nc(-c2ccccc2O)n1 | – | · | – | – | –
CCC(C)c1ccc(-c2cc(C(=O)OCC(=O)Nc3cc(C)on3)c3ccccc3n2)cc1 (stereo unspecified) | – | – | – | – | 85
CC(Oc1cccc2cccnc12)C(=O)NN=Cc1ccccc1 (stereo unspecified) | · | – | · | · | ·
CC(C)(C)c1cc(C=NNC(=O)Cc2nc3ccccc3[nH]2)cc(C(C)(C)C)c1O | · | – | · | · | ·
Cc1ccc(NC(=O)CCC(=O)c2ccc(F)cc2)cc1Cl | – | – | – | – | 79
CC(=O)c1sc(NC(=O)c2cc3c(C)nn(-c4ccccc4)c3s2)nc1C | – | – | – | – | 81
COCCn1c(=NC(=O)c2ccc(S(=O)(=O)N3CCOCC3)cc2)sc2cc(S(N)(=O)=O)ccc21 | – | – | – | – | ·
Cc1ccc(C(=O)NN=C/C=C/c2ccc(Br)cc2)cn1 | · | – | · | · | ·
O=[N+]([O-])c1ccc(N2CCN(c3ccccc3Cl)CC2)cn1 | – | – | 20.7 | – | ·
COc1cccc(C=Nn2c(C3CCCCC3)n[nH]c2=S)c1OC | · | – | · | · | ·
Cc1ccccc1C(=O)Nc1sc2c(c1C(=O)O)CCC2 | – | · | – | – | 85
O=C(NCC(=O)N1CCOCC1)c1ccc(Cl)cc1 | – | – | – | – | ·
CN(C)c1ccc(C=NNC(=O)c2csnn2)cc1 | · | – | · | · | ·
COc1ccc(C(=O)N(Cc2ccco2)Cc2cccs2)c(O)c1 | – | – | – | – | –

Compound activity as filed in PubChem.
